Data from ChEMBL document CHEMBL1143019, “Hybrid molecules of estrone: new compounds with potential antibacterial, antifungal, and antiproliferative activities” (2007).
In brackets after ≈: the same amount, converted by molar mass.

How the values were obtained:
[1] = tested on: Staphylococcus aureus; assay: Antibacterial activity against Staphylococcus aureus SG 511 after 24 hrs by micro-broth dilution method; type: functional; conditions: SG 511, 24 h
Summary of the method: (§1)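 Microbroth dilution per NCCLS guidelines. Bacteria grown overnight at 37 °C in Mueller–Hinton broth. Compound solution serially diluted twofold in MHB, then wells inoculated to a final 5×10⁵ CFU/mL. Incubated 24 h at 37 °C. MIC (µg/mL) read on an automatic plate reader as the lowest dilution allowing no visible growth.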

[2] = tested on: Staphylococcus aureus; assay: Antibacterial activity against methicillin-resistant Staphylococcus aureus 994/93 after 24 hrs by micro-broth dilution method; type: functional
Summary of the method: (§2)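 Broth microdilution per NCCLS in Mueller–Hinton broth. Overnight cultures grown at 37 °C. Compound serially diluted twofold, then wells inoculated to a final 5×10⁵ CFU/mL. Plates held at 37 °C for 24 h. MIC (µg/mL) read on an automatic plate reader as the lowest dilution with no visible growth.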

[3] = tested on: Micrococcus luteus; assay: Antibacterial activity against Micrococcus luteus ATCC 10240 after 24 hrs by microbroth dilution method; type: functional; conditions: ATCC 10240, 24 h; summary of the method: as §1
[4] = tested on: Enterococcus faecalis; assay: Antibacterial activity against Enterococcus faecalis 1528 after 24 hrs by micro-broth dilution method; type: functional; summary of the method: as §1
[5] = tested on: Mycolicibacterium smegmatis; assay: Antimicrobial activity against Mycobacterium smegmatis SG 987 after 24 hrs by micro-broth dilution method; type: functional; summary of the method: as §1
[6] = tested on: Mycolicibacterium aurum; assay: Antimicrobial activity against Mycobacterium aurum SB 66 after 24 hrs by micro-broth dilution method; type: functional; summary of the method: as §1
[7] = tested on: Mycolicibacterium vaccae; assay: Antimicrobial activity against Mycobacterium vaccae 10670 after 24 hrs by micro-broth dilution method; type: functional; summary of the method: as §1
[8] = tested on: Mycolicibacterium fortuitum; assay: Antimicrobial activity against Mycobacterium fortuitum Borstel after 24 hrs by microbroth dilution method; type: functional; summary of the method: as §1
[9] = tested on: Staphylococcus aureus; assay: Antibacterial activity against methicillin-resistant Staphylococcus aureus 134/94 after 24 hrs by microbroth dilution method; type: functional; summary of the method: as §2
[10] = tested on: Mycobacterium tuberculosis; assay: Antimicrobial activity against Mycobacterium tuberculosis My 331/88 after 14 days; type: functional; conditions: 336 h
[11] = tested on: Mycobacterium tuberculosis; assay: Antimicrobial activity against Mycobacterium tuberculosis My 331/88 after 21 days; type: functional; conditions: 504 h
[12] = tested on: Mycobacterium avium; assay: Antimicrobial activity against Mycobacterium avium My 330/88 after 14 days; type: functional; conditions: 336 h
[13] = tested on: Mycobacterium avium; assay: Antimicrobial activity against Mycobacterium avium My 330/88 after 21 days; type: functional; conditions: 504 h
[14] = tested on: Mycobacterium kansasii; assay: Antimicrobial activity against Mycobacterium kansasii My 235/80 after 7 days; type: functional; conditions: 168 h
Summary of the method: (§3)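 Run in Šula semisynthetic liquid medium containing bovine serum. Compounds added as DMSO solutions at final concentrations of […]. Each strain was also inoculated onto Löwenstein–Jensen medium to control inoculum sterility and growth.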

[15] = tested on: Mycobacterium kansasii; assay: Antimicrobial activity against Mycobacterium kansasii My 235/80 after 14 days; type: functional; conditions: 336 h; summary of the method: as §3
[16] = tested on: Mycobacterium kansasii; assay: Antimicrobial activity against Mycobacterium kansasii My 235/80 after 21 days; type: functional; conditions: 504 h; summary of the method: as §3
[17] = tested on: Mycobacterium kansasii; assay: Antimicrobial activity against Mycobacterium kansasii My 6509/96 after 7 days; type: functional; conditions: 168 h; summary of the method: as §3
[18] = tested on: Mycobacterium kansasii; assay: Antimicrobial activity against Mycobacterium kansasii My 6509/96 after 14 days; type: functional; conditions: 336 h; summary of the method: as §3
[19] = tested on: Mycobacterium kansasii; assay: Antimicrobial activity against Mycobacterium kansasii My 6509/96 after 21 days; type: functional; conditions: 504 h; summary of the method: as §3
[20] = tested on: L929; assay: Antiproliferative activity against mouse L929 cells after 72 hrs; type: functional; conditions: L929, 72 h
Summary of the method: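 About 10,000 adherent cells per well in RPMI 1640 with 10% heat-inactivated FBS and penicillin/streptomycin, without HEPES. Exposed to 10 concentrations for 72 h at 37 °C in humidified 5% CO₂. Monolayers fixed with glutaraldehyde, stained 15 min with 0.05% methylene blue, and eluted with 0.33 N HCl; OD read at 630 nm. GI50 derived from dose–response curves relative to control.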

[21] = tested on: K562; assay: Antiproliferative activity against human K562 cells after 72 hrs; type: functional; conditions: K562, 72 h
Summary of the method: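 About 10,000 suspension cells per well in RPMI 1640 with 10% heat-inactivated FBS and penicillin/streptomycin, without HEPES. Exposed to 10 concentrations for 72 h at 37 °C in humidified 5% CO₂. Wells diluted 1:50 in CASYTON and counted electronically, each result the mean of three successive counts. GI50 is where the concentration–response curve crosses 50% of control cell count.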

[22] = tested on: HeLa; assay: Cytotoxicity against human HeLa cells after 72 hrs; type: functional; conditions: for CC50: Homo sapiens, HeLa, 72 h
Summary of the method: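 About 10,000 cells per well in RPMI 1640 were preincubated 48 h without compound. The 10 test concentrations were then applied onto the monolayers and incubated 72 h at 37 °C in humidified 5% CO₂. Monolayers fixed with glutaraldehyde, stained with 0.05% methylene blue, and eluted with 0.33 N HCl; optical density measured at 630 nm.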

[23] = tested on: Candida albicans; assay: Antifungal activity against Candida albicans ATCC 44859 after 48 hrs; type: functional; conditions: ATCC 44859, 48 h
Summary of the method: (§4)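 Modified NCCLS M27-A broth microdilution with clinical isolates subcultured on Sabouraud dextrose agar. Suspensions diluted 1:50 in RPMI 1640 to give a final inoculum of 0.5–2.5×10³ CFU/mL for yeasts or 0.5–5×10⁴ CFU/mL for molds. The RPMI had L-glutamine, no bicarbonate, and 0.165 M MOPS to pH 7.0. Twofold dilutions from 250 to 0.49. Plates held at 35 °C, humid, without agitation. MIC is the lowest concentration giving ≥80% inhibition versus drug-free control, read at 24 and 48 h.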

[24] = tested on: Pichia kudriavzevii; assay: Antifungal activity against Candida krusei E28 after 48 hrs; type: functional; summary of the method: as §4
[25] = tested on: Nakaseomyces glabratus; assay: Antifungal activity against Candida glabrata 20/I after 48 hrs; type: functional; summary of the method: as §4
[26] = tested on: Trichosporon beigelii; assay: Antifungal activity against Trichosporon beigelii 1188 after 48 hrs; type: functional; summary of the method: as §4
[27] = tested on: Lichtheimia corymbifera; assay: Antifungal activity against Absidia corymbifera 272 after 48 hrs; type: functional; summary of the method: as §4
[28] = tested on: Trichophyton benhamiae; assay: Antifungal activity against Trichophyton mentagrophytes 445 after 120 hrs; type: functional, Arthroderma benhamiae
Summary of the method: (§5)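 Same modified M27-A microdilution with the mold inoculum of 0.5–5×10⁴ CFU/mL. Medium was RPMI 1640 with L-glutamine, no bicarbonate, and 0.165 M MOPS at pH 7.0. Twofold dilutions from 250 to 0.49. Incubated at 35 °C in a humid atmosphere.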

[29] = tested on: Candida albicans; assay: Antifungal activity against Candida albicans ATCC 44859 after 24 hrs; type: functional; conditions: ATCC 44859, 24 h; summary of the method: as §4
[30] = tested on: Candida tropicalis; assay: Antifungal activity against Candida tropicalis 156 after 24 hrs; type: functional; summary of the method: as §4
[31] = tested on: Candida tropicalis; assay: Antifungal activity against Candida tropicalis 156 after 48 hrs; type: functional; summary of the method: as §4
[32] = tested on: Pichia kudriavzevii; assay: Antifungal activity against Candida krusei E28 after 24 hrs; type: functional; summary of the method: as §4
[33] = tested on: Nakaseomyces glabratus; assay: Antifungal activity against Candida glabrata 20/I after 24 hrs; type: functional; summary of the method: as §4
[34] = tested on: Trichosporon beigelii; assay: Antifungal activity against Trichosporon beigelii 1188 after 24 hrs; type: functional; summary of the method: as §4
[35] = tested on: Aspergillus fumigatus; assay: Antifungal activity against Aspergillus fumigatus 231 after 24 hrs; type: functional; summary of the method: as §4
[36] = tested on: Aspergillus fumigatus; assay: Antifungal activity against Aspergillus fumigatus 231 after 48 hrs; type: functional; summary of the method: as §4
[37] = tested on: Lichtheimia corymbifera; assay: Antifungal activity against Absidia corymbifera 272 after 24 hrs; type: functional; summary of the method: as §4
[38] = tested on: Trichophyton benhamiae; assay: Antifungal activity against Trichophyton mentagrophytes 445 after 72 hrs; type: functional, Arthroderma benhamiae; summary of the method: as §5

SMILES	MIC [1]	MIC [2]	MIC [3]	MIC [4]	MIC [5]	MIC [6]	MIC [7]	MIC [8]	MIC [9]	MIC [10]	MIC [11]	MIC [12]	MIC [13]	MIC [14]	MIC [15]	MIC [16]	MIC [17]	MIC [18]	GI50 [20]	GI50 [21]	also measured
O=C(O)c1cn(C2CC2)c2cc(N3CCNCC3)c(F)cc2c1=O [CIPROFLOXACIN]	0.2 µg/mL (≈ 0.604 µM)	> 100 µg/mL	12.5 µg/mL (≈ 37.7 µM)	0.8 µg/mL (≈ 2.41 µM)	0.78 µg/mL (≈ 2.35 µM)	0.1 µg/mL (≈ 0.302 µM)	0.78 µg/mL (≈ 2.35 µM)	0.4 µg/mL (≈ 1.21 µM)	–	–	–	–	–	–	–	–	–	–	–	–	–
Cc1ccc(CSc2ccncc2)cc1	50 µg/mL (≈ 232 µM)	100 µg/mL (≈ 464 µM)	100 µg/mL (≈ 464 µM)	100 µg/mL (≈ 464 µM)	50 µg/mL (≈ 232 µM)	25 µg/mL (≈ 116 µM)	25 µg/mL (≈ 116 µM)	12.5 µg/mL (≈ 58.1 µM)	100 µg/mL (≈ 464 µM)	62.5 µM (≈ 13.5 µg/mL)	62.5 µM (≈ 13.5 µg/mL)	62.5 µM (≈ 13.5 µg/mL)	125 µM (≈ 26.9 µg/mL)	32 µM (≈ 6.89 µg/mL)	62.5 µM (≈ 13.5 µg/mL)	125 µM (≈ 26.9 µg/mL)	32 µM (≈ 6.89 µg/mL)	62.5 µM (≈ 13.5 µg/mL)	24.3 µg/mL (≈ 113 µM)	37.5 µg/mL (≈ 174 µM)	MIC [19]: 125 µM (≈ 26.9 µg/mL); CC10 [22]: 13.3 µg/mL (≈ 61.8 µM); CC50 [22]: 21.4 µg/mL (≈ 99.4 µM)
Cc1ccc(CSc2cc[n+](CCCCCCCOc3ccc4c(c3)CC[C@@H]3[C@@H]4CC[C@]4(C)C(=O)CC[C@@H]34)cc2)cc1.[Br-]	1.56 µg/mL	3.12 µg/mL	0.8 µg/mL	3.12 µg/mL	6.25 µg/mL	3.12 µg/mL	1.56 µg/mL	6.25 µg/mL	3.12 µg/mL	4 µM	8 µM	8 µM	8 µM	16 µM	16 µM	16 µM	16 µM	16 µM	3.5 µg/mL	13.1 µg/mL	MIC [19]: 16 µM; MIC [23]: 3.9 µM; MIC [24]: 7.8 µM; MIC [25]: 7.8 µM; MIC [26]: 7.8 µM; MIC [27]: 15.6 µM; MIC [28]: 7.8 µM; CC10 [22]: 1 µg/mL; CC50 [22]: 1.9 µg/mL
C[C@]12CC[C@@H]3c4ccc(OCCCCCCC[n+]5ccc(SCc6ccc(Cl)cc6)cc5)cc4CC[C@H]3[C@@H]1CCC2=O.[Br-]	3.12 µg/mL	3.12 µg/mL	0.8 µg/mL	3.12 µg/mL	6.25 µg/mL	3.12 µg/mL	1.56 µg/mL	6.25 µg/mL	3.12 µg/mL	16 µM	16 µM	8 µM	8 µM	16 µM	16 µM	16 µM	16 µM	16 µM	2.8 µg/mL	1 µg/mL	MIC [29]: 7.8 µM; MIC [23]: 7.8 µM; MIC [30]: 15.6 µM; MIC [31]: 15.6 µM; MIC [32]: 7.8 µM; MIC [24]: 15.6 µM; MIC [33]: 15.6 µM; MIC [25]: 15.6 µM; MIC [34]: 7.8 µM; MIC [26]: 7.8 µM; MIC [35]: 15.6 µM; MIC [36]: 31 µM; MIC [37]: 62.5 µM; MIC [27]: 62.5 µM; MIC [38]: 7.8 µM; MIC [28]: 15.6 µM; CC10 [22]: 1.9 µg/mL; CC50 [22]: 4.1 µg/mL
